Assay results published in ChEMBL document CHEMBL1135439, “Imidazo[2,1-i]purin-5-ones and related tricyclic water-soluble purine derivatives: potent A(2A)- and A(3)-adenosine receptor antagonists” (J Med Chem, 2002).
In brackets after ≈: the same amount, converted by molar mass.

How the values were obtained:
[1] = target: Adenosine receptor A2a (Rattus norvegicus) (UniProt P30543); test: Percent displacement of [3H]CGS-21680 from Adenosine A2A receptor of rat brain striatal membrane at 30 uM
In short: (§1)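 Single-concentration inhibition of [3H]CGS21680 binding to rat striatal membrane A2A receptors, reported as percent displacement at the stated test concentration. Nonspecific binding was defined with 20 μM 2-chloroadenosine.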

[2] = target: T1, Adenosine receptor A1 (Rattus norvegicus) (UniProt P25099); test: Percent displacement of [3H]CHA from Adenosine A1 receptor of rat brain cortical membrane at 10 uM
T1 sequence (whole entry): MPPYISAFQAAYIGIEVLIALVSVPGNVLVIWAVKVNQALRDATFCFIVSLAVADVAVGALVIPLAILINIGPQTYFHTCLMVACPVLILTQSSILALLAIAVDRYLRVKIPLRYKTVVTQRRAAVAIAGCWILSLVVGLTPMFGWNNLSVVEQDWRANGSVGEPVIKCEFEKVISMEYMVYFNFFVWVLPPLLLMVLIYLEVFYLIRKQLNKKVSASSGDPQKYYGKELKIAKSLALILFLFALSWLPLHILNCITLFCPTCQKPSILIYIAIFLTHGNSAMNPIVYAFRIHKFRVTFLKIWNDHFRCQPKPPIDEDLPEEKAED
In short: (§2)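 Single-concentration inhibition of [3H]CHA binding to rat cerebral cortical membrane A1 receptors, reported as percent displacement at the stated test concentration. Nonspecific binding was determined with 10 μM 2-chloroadenosine.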

[3] = Water solubility of the compound; assay type: ADME; settings: read-out: S
[4] = target: T2, Adenosine receptor A2a (Rattus norvegicus, UniProt P30543); test: Binding affinity to the adenosine A2A receptor by displacement of [3H]CGS-21680 in rat brain striatal membrane; assay type: cell membranes
[5] = target: T1, Adenosine receptor A1 (Rattus norvegicus); test: Percent displacement of [3H]CHA from Adenosine A1 receptor of rat brain cortical membrane at 30 uM; in short: as §2
[6] = target: T3, Adenosine receptor A1 (Rattus norvegicus, UniProt P25099); assay type: cell membranes, Brain
T3 sequence (P25099 whole entry): T1 sequence (whole entry)

[7] = target: T1, Adenosine receptor A1 (Rattus norvegicus); test: Percent displacement of [3H]CHA from Adenosine A1 receptor of rat brain cortical membrane at 3 uM; in short: as §2
[8] = target: Adenosine receptor A2a (Rattus norvegicus) (UniProt P30543); test: Binding affinity against Adenosine A2A receptor by displacement of [3H]CGS-21680 radioligand in rat brain striatal membrane at 30 uM; assay type: cell membranes; in short: as §1
[9] = target: T4, Adenosine receptor A3 (Homo sapiens) (UniProt P0DMS8); test: Percent displacement against human Adenosine A3 receptor expressed in HEK293 cells by displacing [125I]AB-MECA at 10 uM; assay type: cell-based
T4 sequence (whole entry): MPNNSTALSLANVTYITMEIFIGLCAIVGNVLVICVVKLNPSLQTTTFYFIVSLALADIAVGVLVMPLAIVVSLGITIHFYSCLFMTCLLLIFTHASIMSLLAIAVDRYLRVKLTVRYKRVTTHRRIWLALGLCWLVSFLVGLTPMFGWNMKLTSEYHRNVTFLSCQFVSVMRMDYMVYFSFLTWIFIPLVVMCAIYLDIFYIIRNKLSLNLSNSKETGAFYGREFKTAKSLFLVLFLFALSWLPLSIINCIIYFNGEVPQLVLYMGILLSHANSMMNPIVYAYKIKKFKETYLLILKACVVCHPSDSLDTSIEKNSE

[10] = Water solubility was determined.; assay type: ADME
In short: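 A saturated aqueous solution was prepared and the undissolved residue filtered off. The filtrate was diluted with water and its UV absorbance read at λmax. Concentration was calculated from a previously determined calibration curve for each compound.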

[11] = target: T1, Adenosine receptor A1 (Rattus norvegicus); test: (§3) Inhibition against Adenosine A1 receptor of rat fat cell membranes (functional antagonist activity)
[12] = target: Adenosine receptor A2a (Rattus norvegicus) (UniProt P30543); test: (§4) Inhibition against A2A-Adenosine Receptor of rat PC12 cell membranes (functional antagonist activity); assay type: cell-based; settings: PC-12
[13] = target: T5, Adenosine receptor A2b (Mus musculus) (UniProt Q60614); test: (§5) Inhibition against A2B-Adenosine Receptor in mouse NIH 3T3 fibroblast cell membranes (functional antagonist activity); assay type: cell-based
T5 sequence (whole entry): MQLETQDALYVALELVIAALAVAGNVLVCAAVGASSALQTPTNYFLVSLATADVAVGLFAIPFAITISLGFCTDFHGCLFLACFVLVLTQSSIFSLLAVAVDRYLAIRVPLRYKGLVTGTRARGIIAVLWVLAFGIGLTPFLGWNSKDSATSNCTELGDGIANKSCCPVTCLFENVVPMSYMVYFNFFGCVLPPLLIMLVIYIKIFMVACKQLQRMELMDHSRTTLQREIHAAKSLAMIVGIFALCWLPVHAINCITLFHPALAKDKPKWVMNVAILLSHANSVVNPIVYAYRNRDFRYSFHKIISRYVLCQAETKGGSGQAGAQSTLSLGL
In short: (§6)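 Adenylate cyclase assay measuring antagonism of NECA-stimulated AC in rat PC12 membranes (A2A) or NIH 3T3 fibroblast membranes (A2B). KB was obtained from the Schild equation, using the ratio of NECA EC50 values with and without antagonist.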

[14] = target: T6, Adenosine receptor A3 (Homo sapiens, UniProt P0DMS8); test: Binding affinity against human recombinant Adenosine A3 receptor stably expressed in HEK293 cells by displacing [125I]AB-MECA radioligand; assay type: cell-based
T6 sequence (P0DMS8 whole entry): T4 sequence (whole entry)

[15] = target: T1, Adenosine receptor A1 (Rattus norvegicus); test: Percent displacement of [3H]CHA from Adenosine A1 receptor of rat brain cortical membrane at 250 uM; in short: as §2
[16] = target: T4, Adenosine receptor A3 (Homo sapiens); test: Percent displacement against human recombinant Adenosine A3 receptor expressed in HEK293 cells by displacing [125I]AB-MECA at 100 uM; assay type: cell-based
[17] = target: T5, Adenosine receptor A2b (Mus musculus); test: Inhibition against A2B-Adenosine Receptor in mouse NIH 3T3 fibroblast cell membranes; assay type: cell-based
In short: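 Functional adenylate cyclase assay in NIH 3T3 fibroblast cell membranes: test compounds antagonize NECA-induced stimulation of AC (cAMP accumulation). K_B is calculated with the Schild equation from the ratio of NECA EC50 values with and without antagonist.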

[18] = target: T3, Adenosine receptor A1; test: as §3
In short: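 Adenylate cyclase assay in rat fat cell membranes measuring antagonism of R-PIA-elicited AC inhibition. KB was obtained from the Schild equation, using the ratio of R-PIA IC50 values with and without antagonist.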

[19] = target: T2, Adenosine receptor A2a; test: as §4; assay type: cell-based, PC-12; in short: as §6
[20] = target: T7, Adenosine receptor A2b (Mus musculus, UniProt Q60614); test: as §5; assay type: cell-based; in short: as §6
T7 sequence (Q60614 whole entry): T5 sequence (whole entry)

T2 sequence (P30543 whole entry): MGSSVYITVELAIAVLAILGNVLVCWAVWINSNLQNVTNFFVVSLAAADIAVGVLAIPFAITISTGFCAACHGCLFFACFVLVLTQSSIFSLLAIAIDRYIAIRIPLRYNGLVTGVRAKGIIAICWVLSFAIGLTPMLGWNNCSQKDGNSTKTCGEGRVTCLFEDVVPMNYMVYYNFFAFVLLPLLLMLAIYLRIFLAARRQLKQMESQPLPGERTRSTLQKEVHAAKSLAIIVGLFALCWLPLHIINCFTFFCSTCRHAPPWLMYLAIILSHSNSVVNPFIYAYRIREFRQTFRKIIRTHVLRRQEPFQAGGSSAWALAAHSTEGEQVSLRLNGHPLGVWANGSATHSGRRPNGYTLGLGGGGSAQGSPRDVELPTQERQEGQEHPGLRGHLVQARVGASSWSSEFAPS
Sequence of Adenosine receptor A2a (Rattus norvegicus) (P30543 whole entry): as above

Row | Compound | Ki [4] | Ki [6] | other results
1 | C[C@H]1CN2C(=O)N(C)c3ncn(C)c3C2=N1 | – | – | Displacement [1]: 46%; Displacement [2]: 10%
2 | Cn1c(=O)c2c(nc(/C=C/c3ccccc3)n2C)n(C)c1=O | – | – | solubility [3]: 0.0028 mM (≈ 0.83 µg/mL)
3 | Cn1cnc2c1C1=NCCN1C(=O)N2Cc1ccccc1 | 16.1 µM | – | Displacement [5]: 24%
4 | CN1C(=O)N2CCCCN=C2c2c1ncn2C | 18.5 µM | 19.8 µM | –
5 | Cn1c(=O)c2[nH]c(-c3ccccc3)nc2n(C)c1=O [8-PHENYL THEOPHYLLINE] | 0.83 µM | – | –
6 | C[C@@H]1CN2C(=O)N(C)c3ncn(C)c3C2=N1 | – | – | Displacement [7]: 14%; Displacement [8]: 12%
7 | CN1C(=O)N2CCCN=C2c2c1ncn2C | 28.5 µM | 43.2 µM | –
8 | CN1C(=O)N2CCN=C2c2c1ncn2C | 20.7 µM | 79.6 µM | Displacement [9]: 40%; solubility [10]: 1210 mM (≈ 248000 µg/mL)
9 | CC[C@@H]1CN2C(=O)N(C)c3[nH]c(/C=C/c4ccccc4)nc3C2=N1 | 0.89 µM | 0.95 µM | Ki [14]: 0.64 µM
10 | CC[C@@H]1CN2C(=O)N(C)c3nc(-c4ccccc4)[nH]c3C2=N1 | 2.1 µM | 0.44 µM | Kb [11]: 0.43 µM; Kb [12]: 2.5 µM; Kb [13]: 2.1 µM
11 | CC[C@@H]1CN2C(=O)N(C)c3nc(/C=C/c4ccccc4)n(C)c3C2=N1 | 0.547 µM | 21.7 µM | Ki [14]: 1.7 µM
12 | CCC1CN2C(=O)N(C)c3[nH]c(-c4ccccc4)nc3C2=N1 (configuration not stated) | 3.1 µM | 0.265 µM | –
13 | Cn1c(=O)c2c(nc(-c3ccccc3)n2C)n(C)c1=O | – | – | solubility [3]: 0.487 mM (≈ 132 µg/mL)
14 | CN1C(=O)N2CCCCC/N=C\2c2c1ncn2C | 51 µM | 60.3 µM | –
15 | CN1C(=O)N2CCN=C2c2c1nc(-c1ccccc1)n2C | 20.3 µM | 9.7 µM | Ki [14]: 3.33 µM; solubility [3]: 1.45 mM (≈ 408 µg/mL)
16 | CC[C@H]1CN2C(=O)N(C)c3ncn(C)c3C2=N1 | 10.9 µM | – | Displacement [15]: 50%
17 | CCCn1c(=O)[nH]c(=O)c2nc[nH]c21 | – | – | Kb [17]: 18 µM
18 | Cn1c(-c2ccccc2)nc2c1C1=NCCN1C(=O)N2 | 11.9 µM | 1.83 µM | KB [18]: 500 nM; KB [19]: 17.2 µM; Ki [14]: 0.047 µM; KB [20]: 7 µM
19 | C[C@@H]1CN=C2c3c(ncn3C)N(C)C(=O)N21 | 50.4 µM | 23 µM | –
20 | Cn1c(=O)[nH]c2nc(-c3ccccc3)n(C)c2c1=O | – | – | Kb [11]: 0.32 µM; Kb [12]: 5.7 µM; Kb [13]: 5.2 µM
21 | Cn1c(=O)c2[nH]cnc2n(C)c1=O.O [THEOPHYLLINE] | – | – | Kb [17]: 16 µM; solubility [3]: 44.4 mM
22 | Cn1c(=O)c2c(ncn2C)n(C)c1=O | – | – | Kb [13]: 25 µM
23 | Cn1c(=O)c2nc(/C=C/c3ccccc3)[nH]c2n(C)c1=O | – | – | solubility [3]: 0.00022 mM (≈ 0.0621 µg/mL)
24 | CN1C(=O)N2CCCN=C2c2c1nc(Cl)n2C | 11.9 µM | 10.5 µM | –

Second part, led by results:

Row | Ki [4] | Ki [6] | Compound | other results
25 | 12 µM | 70 µM | C[C@H]1CN=C2c3c(ncn3C)N(C)C(=O)N21 | –
26 | 3.33 µM | 0.115 µM | CC[C@H]1CN2C(=O)N(C)c3[nH]c(-c4ccccc4)nc3C2=N1 | Kb [11]: 0.063 µM; Kb [12]: 4.3 µM; Kb [13]: 7.6 µM
27 | 0.424 µM | 14.9 µM | CC[C@H]1CN2C(=O)N(C)c3nc(/C=C/c4ccccc4)n(C)c3C2=N1 | Kb [11]: 33 µM; Ki [14]: 30.6 µM; Kb [12]: 1 µM; Kb [13]: 3.7 µM
28 | 16.2 µM | – | CCC1CN2C(=O)N(C)c3ncn(C)c3C2=N1 (configuration not stated) | Displacement [15]: 46%; Displacement [16]: 28%
29 | 16.2 µM | 4.7 µM | CC[C@H]1CN2C(=O)N(C)c3nc(-c4ccccc4)n(C)c3C2=N1 | –
30 | 0.67 µM | 0.73 µM | CC[C@H]1CN2C(=O)N(C)c3[nH]c(/C=C/c4ccccc4)nc3C2=N1 | –
31 | 19.2 µM | 6.1 µM | CCC1CN2C(=O)N(C)c3nc(-c4ccccc4)n(C)c3C2=N1 (configuration not stated) | Displacement [9]: 17%
32 | 64.6 µM | 59 µM | CC1CN=C2c3c(ncn3C)N(C)C(=O)N21 (configuration not stated) | –
33 | 40.9 µM | 65.5 µM | Cn1cnc2c1C1=NCCN1C(=O)N2 | –
34 | 28.3 µM | 75.5 µM | CC[C@@H]1CN2C(=O)N(C)c3ncn(C)c3C2=N1 | –
35 | 36.3 µM | 17.5 µM | CC[C@@H]1CN2C(=O)N(C)c3nc(-c4ccccc4)n(C)c3C2=N1 | –
